Rows were chosen to be rich in hits. Some 2.9% of all compounds tested hit in one or more screens of this group.
SENP1 inh: inhibitors of human SENP1 SUMO protease catalytic domain | Q9P0U3 | recombinant SENP1 catalytic domain, CyPet-SUMO1-YPet FRET cleavage | inhibition, % at 10 µM | 0.21% of 360,000 active;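 active means inhibition at least 30% at 10 µM, raw YFP signal under a set limit, fluorescence ratio 0.5 to 1.5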;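 further: 0% = enzyme with DMSO and 100% = no enzyme wells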
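Compound: 10 µM single point, 0.5% DMSO; Test system: hSENP1 catalytic domain, recombinant; Timing: 50 min reaction at room temperature; Technique: FRET, CFP and YFP emission; Control set: no-enzyme wells low, DMSO-plus-enzyme wells high control.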
SENP8 block-1: inhibitors of human SENP8 protease; Q96LD8; recombinant SENP8, Nedd8 substrate fluorescence; inhibition, % at 20 µM; 0.64% of 360,000 active; AID 602440; in the data active means inhibition mostly above about 40%, no sharp cut-off; inactive means mostly below about 27%
SENP7 inh: SENP7 protease inhibition; AID 434973; inhibition, % at 5 µM; recombinant SENP7, Z-RLRGG-aminoluciferin luminescence, 40 min; 1.5% of 330,000 active;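 active means inhibition above about 50% at the single test dose, limit read from the data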;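 further: plate controls were DMSO with enzyme for no effect and no enzyme buffer wells for full effect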
HSP90 refold inh: blocks HSP90-mediated luciferase refolding in reticulocyte lysate; Rabbit reticulocyte lysate, luciferase refolding luminescence, 3 h; inhibition, % at 5.6 µM; 0.91% of 290,000 active;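 active means inhibition above the screen-wide mean plus 3 SD, computed separately per campaign, cut at about 16% in these data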;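 further: 0% = DMSO wells and 100% = 60 µM geldanamycin wells; inhibitors lower the luminescence because luciferase stays unfolded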
SENP8 block-2: blocks the human protease SENP8; 1.2% of 330,000 active; purified SENP8, Z-RLRGG-aminoluciferin cleavage, luminescence; inhibition, % at 10 µM; Q96LD8; in the data active means inhibition above about 50%
SENP6 inh: blocks the human protease SENP6. Q9GZR1. Recombinant SENP6 catalytic domain, aminoluciferin luminescence. inhibition, % at 10 µM. 1.8% of 330,000 active. AID 2599;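 active means inhibition above about 50% at the single tested dose, limit read from the data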;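 further: plate controls were DMSO wells with enzyme for no effect and DMSO wells lacking enzyme for full effect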
Target sequence (Q9GZR1 628-1112 limits assumed): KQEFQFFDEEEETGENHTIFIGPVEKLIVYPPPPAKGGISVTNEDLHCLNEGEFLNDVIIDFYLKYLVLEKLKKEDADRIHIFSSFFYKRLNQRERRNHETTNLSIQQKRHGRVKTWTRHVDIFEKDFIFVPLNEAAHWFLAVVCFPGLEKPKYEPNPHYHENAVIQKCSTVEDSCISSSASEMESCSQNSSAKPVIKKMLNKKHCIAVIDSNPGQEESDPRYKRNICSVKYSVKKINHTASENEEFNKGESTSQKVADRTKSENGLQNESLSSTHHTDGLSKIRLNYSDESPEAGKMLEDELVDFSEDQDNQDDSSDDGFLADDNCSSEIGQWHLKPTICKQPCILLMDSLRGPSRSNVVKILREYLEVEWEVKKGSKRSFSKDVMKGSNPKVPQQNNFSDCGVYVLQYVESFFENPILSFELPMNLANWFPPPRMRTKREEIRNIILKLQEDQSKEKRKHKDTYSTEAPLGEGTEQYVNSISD
SENP8 conf: confirmation of human SENP8 protease inhibitors. AID 488912. 40% of 6,200 active. Recombinant SENP8, Z-RLRGG-aminoluciferin luminescence, 60 min. shares compounds with SENP7 inh. inhibition, % at 12.5 µM;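 active means mean inhibition across replicates above about 50%, limit read from the data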
SENP6 conf: confirmation of human SENP6 protease inhibitors; shares compounds with SENP7 inh; recombinant SENP6, Z-RLRGG-aminoluciferin luminescence; inhibition, % at 12.5 µM; 58% of 6,200 active; AID 488915
SENP7 conf: human SENP7 inhibition, confirmed; shares compounds with SENP7 inh; recombinant SENP7, Z-RLRGG-aminoluciferin luminescence, 40 min; inhibition, % at 12.5 µM; 69% of 6,200 active; AID 488917
Casp3 select: inhibits human caspase-3 in SENP selectivity test; shares compounds with SENP7 inh; purified caspase-3, Z-DEVD-aminoluciferin luminescence, 60 min; inhibition, % at 12.5 µM; 60% of 6,200 active;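 active means mean inhibition above about 50%, limit read from the data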;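 further: plate controls were enzyme with DMSO for no effect and wells without caspase-3 for full effect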
Target sequence (P42574 28-227 limits assumed): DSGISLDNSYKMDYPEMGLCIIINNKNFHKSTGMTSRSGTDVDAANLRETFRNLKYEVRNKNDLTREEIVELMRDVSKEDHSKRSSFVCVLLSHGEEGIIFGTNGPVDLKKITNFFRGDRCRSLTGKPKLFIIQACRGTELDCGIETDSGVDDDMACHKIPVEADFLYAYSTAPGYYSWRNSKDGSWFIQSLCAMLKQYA
Luc interf: interferes with luciferase luminescence in SENP counter-screen; shares compounds with SENP7 inh; inhibition, % at 12.5 µM; Pre-incubated SENP8/Z-RLRGG-aminoluciferin, luciferase luminescence interference; AID 488919; 39% of 6,200 active;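 active means mean inhibition above about 50% when retested at one dose, limit read from the data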;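 further: plate controls were DMSO wells with completed reaction for no effect and substrate without enzyme for full effect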
* = called active by the depositor; i = inactive; x = no result shown.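 How the source made its calls, unless noted: active means mean inhibition above about 50% in the one-dose retest (limit read from the data); inactive means the rest.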

SMILES | SENP1 inh | SENP8 block-1 | SENP7 inh | HSP90 refold inh | SENP8 block-2 | SENP6 inh | SENP8 conf | SENP6 conf | SENP7 conf | Casp3 select | Luc interf
O=Cc1ccc(-c2nc3ccccc3s2)o1 | -23.1 | -357.8 | 80.0* | 13.0 | 69.5* | 63.1* | -3.3 | 69.6* | 86.8* | 82.0* | 22.8
CCC(C)C(=O)Nc1nnc(SCC(=O)NC(C)(C)C)s1 (stereo not given) | 1.6 | 7.1 | -7.7 | -4.3 | -6.6 | -13.7 | x | x | x | x | x
Cc1ccc(CSc2ccc(-c3ccco3)nn2)cc1 | 4.5 | -0.3 | 68.5* | -1.2 | -1.3 | 84.1* | 33.0 | 77.2* | 96.0* | 68.7* | 29.8
COC(=O)N/N=C1\CCCc2ccccc21 | 0.3 | 8.1 | -7.4 | -6.3 | 3.4 | 0.0 | x | x | x | x | x
COc1cccc(C(=O)Nc2ccc(NC(=O)C3CC3)cn2)c1 | 2.1 | 22.5 | 82.0* | 5.0 | 59.7* | 85.1* | 69.4* | 69.3* | 89.2* | 89.1* | 12.5
O=C(O)c1cccc(NC(=O)c2cccc(NC(=O)C3CCCO3)c2)c1 (stereo not given) | -0.5 | 13.9 | -15.2 | 10.8 | 54.7* | 62.5* | 73.9* | 71.9* | 89.7* | 69.0* | 53.5*
CCc1ccc2oc(-c3cc(N)ccc3Cl)nc2c1 | -10.2 | i | 95.5* | 2.3 | 92.4* | 95.1* | 94.8* | 96.7* | 101.3* | 81.6* | 78.5*
O=C(COc1ccc(C(=O)NCC2CCCO2)cc1)Nc1cccc(C(F)(F)F)c1 (stereo not given) | 0.8 | 9.7 | -4.8 | x | 4.8 | -18.1 | x | x | x | x | x
O=C(Nc1ccc2ccccc2n1)c1ccccc1Br | -1.9 | 0.1 | 83.8* | 0.9 | 77.2* | 79.1* | 8.8 | 80.1* | 97.2* | 81.5* | 16.7
CC(C)(O)C(=O)N=Nc1c(O)[nH]c2ccccc12 | 1.9 | 16.9 | 0.9 | -0.2 | -3.6 | -16.0 | x | x | x | x | x
NC1=NC(=O)C(CC(=O)c2ccc(Cl)cc2)S1 (stereo not given) | 0.0 | 6.4 | 8.8 | 0.1 | -2.1 | 1.3 | x | x | x | x | x
CCOc1cccc(C2/C(=C(/O)c3ccc4c(c3)CC(C)O4)C(=O)C(=O)N2CCCn2ccnc2)c1 (stereo not given) | -0.6 | -32.0 | -2.6 | 2.2 | -2.0 | 7.0 | x | x | x | x | x
Clc1ccccc1-c1nnc(-c2cccs2)o1 | 4.0 | -139.5 | 79.9* | 0.1 | 72.3* | 80.5* | 74.8* | 74.4* | 92.5* | 78.7* | 54.9*
COc1ccc(-c2csc(NC(=O)c3c(C)noc3C)n2)cc1 | -3.6 | -17.8 | -3.6 | x | 6.6 | -2.8 | x | x | x | x | x
Cc1ccc(C(=O)/C=C/Nc2ccccc2C(N)=O)cc1 | -86.1 | i | 90.0* | 5.5 | 86.4* | 95.1* | 22.2 | 90.0* | 101.5* | 94.5* | 48.1
COc1ccc(C(=O)N/C(=C/c2cccnc2)C(=O)N2CCN(C)CC2)cc1OC | -2.0 | 11.0 | -12.3 | -2.1 | -7.0 | -10.1 | x | x | x | x | x
COc1ccc(C(=O)Oc2ccc(/C=N/O)cc2)cc1 | 5.5 | 29.2 | 61.0* | -1.4 | 52.9* | 78.7* | 66.9* | 66.8* | 90.1* | 73.2* | 33.3
Cc1cc(C)nc(NC(=O)/C=C/c2ccc(Cl)cc2Cl)c1 | -2.6 | 15.4 | 58.6* | -0.8 | 61.5* | 76.3* | 10.0 | 17.7 | 78.7* | 34.3 | 10.6
O=C(NC(=S)Nc1nc2ccccc2s1)c1cccs1 | -6.5 | 2.2 | 20.4 | -5.0 | 43.4 | 75.8* | 13.1 | 7.5 | 25.6 | 12.6 | 11.7
CCc1cccc(CC)c1C(OC(C)=O)c1cccnc1 (stereo not given) | 0.7 | 14.6 | -2.9 | x | 55.2* | -24.5 | 8.3 | 10.0 | 18.5 | 9.6 | 5.5
O=C(Nc1ccc(Cl)cc1)Nc1ccc(S(=O)(=O)Nc2ncccn2)cc1 | 0.7 | 5.8 | -5.1 | 2.1 | 7.7 | 12.0 | x | x | x | x | x
Cc1ccc(CNC(=O)N[C@@H](Cc2ccccc2)C(=O)O)cc1 | 0.0 | 10.1 | 2.9 | -2.5 | 2.5 | 6.1 | x | x | x | x | x
Cc1cc(C)c2nc(N3CCCC(C(=O)NCCCN4CCOCC4)C3)sc2c1 (stereo not given) | 0.4 | 16.8 | -6.4 | 2.2 | -9.6 | -8.7 | x | x | x | x | x
CCN(C(=O)COC(=O)COc1ccc(Cl)c(C)c1)C1CCS(=O)(=O)C1 (stereo not given) | 0.4 | 11.4 | 1.0 | x | 5.3 | -3.0 | x | x | x | x | x
CC(C)=CC(=O)Nc1ccc2c(c1)OCO2 | 0.4 | 7.7 | 0.8 | 6.0 | 50.3* | 63.5* | 58.8* | 58.9* | 83.6* | 86.1* | 63.0*
SMILES | SENP1 inh | SENP8 block-1 | SENP7 inh | HSP90 refold inh | SENP8 block-2 | SENP6 inh | SENP8 conf | SENP6 conf | SENP7 conf | Casp3 select | Luc interf
NNc1nc(-c2ccccc2)cs1 | -7.3 | -4.2 | 9.8 | -1.6 | -0.4 | -1.2 | x | x | x | x | x
CCCCCCSC1=C(C#N)C(=O)NC2(CCCCC2)S1 | -0.7 | 39.6 | -1.2 | -1.9 | 59.2* | 34.6 | 7.9 | 86.9* | 94.5* | 39.5 | 88.5*
Cc1ccccc1NC(=O)Nc1ccc2c(c1)OCO2 | 1.1 | 6.2 | 95.6* | 0.7 | 79.3* | 91.2* | 23.4 | 73.6* | 25.2 | 92.4* | 2.1
O=C1NCC(Nc2ccc(Br)cc2)C(=O)N1 (stereo not given) | -0.1 | 3.4 | x | x | x | x | x | x | x | x | x
O=C(NCC(=O)N1CCCCCC1)c1ccc(Br)cc1 | 2.7 | 4.2 | -8.3 | -2.3 | -1.5 | -5.1 | x | x | x | x | x
CCOc1cc(/C=C(\C#N)C(=O)NCc2cccnc2)ccc1O | -94.2 | -41.1 | -4.4 | -1.6 | 1.2 | -2.6 | x | x | x | x | x
Cc1cccc(-c2cc3nc4c(c(NCc5ccco5)n3n2)CCCC4)c1 | -4.9 | -266.9 | 44.5 | -0.3 | 80.5* | 88.1* | 17.3 | 12.3 | 14.6 | 23.6 | 26.2
CCN(CC)C(=O)c1ccc(S(=O)(=O)c2ccccc2)cc1 | -1.2 | 12.6 | -14.7 | -4.6 | -5.7 | 7.4 | x | x | x | x | x
COc1ccccc1NS(=O)(=O)c1cccc(NC(=O)c2cncc(Br)c2)c1 | -1.1 | 9.1 | 5.0 | x | -1.9 | 16.8 | x | x | x | x | x
CCOC(=O)c1sc(NC(=O)c2ccc(CC)s2)nc1C | 0.1 | -153.3 | 66.9* | 11.9 | -1.3 | -4.0 | 4.1 | 6.7 | 15.4 | 13.5 | 5.1
Cc1c(NS(C)(=O)=O)cccc1-c1nc2cccnc2s1 | 2.1 | -131.2 | 9.3 | 0.6 | 11.9 | 37.8 | x | x | x | x | x
Nc1ccc(S(=O)(=O)Nc2nccc(/C=C/c3cccc(Br)c3)n2)cc1 | 0.4 | 10.2 | 7.9 | -1.9 | -1.8 | -16.2 | x | x | x | x | x

Bioassay records: PubChem BioAssay, several laboratories
